From ChEMBL document CHEMBL1914449, “Lead optimization at C-2 and N-3 positions of thiazolidin-4-ones as HIV-1 non-nucleoside reverse transcriptase inhibitors” (Bioorg Med Chem, 2011)
≈ marks a conversion by molar mass, not a printed value.

Legend:
[1] = molecular target: Human immunodeficiency virus type 1 reverse transcriptase (Human immunodeficiency virus 1) (UniProt Q72547); assay: Inhibition of biotin-dNTP labeled HIV-1 reverse transcriptase using ABST as substrate at 100 ug/ml after 1 hr by ELISA
How it was run: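 ELISA-format RT assay. Template/primer, biotin- and DIG-labelled dNTPs and RT enzyme in lysis buffer were incubated 1 h at 37 °C. The product was captured on streptavidin, detected with anti-DIG-peroxidase and ABTS substrate, and absorbance read at 405 nm. Activity is reported as percent inhibition of RT.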

[2] = Cytotoxicity in human TZM-bl cells assessed as cell viability after 48 hrs by MTT assay; assay type: cell-based
How it was run: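 TZM-bl (JC53BL-13) cells were seeded at 1 × 10^4 per well and incubated overnight at 37 °C in 5% CO2. Medium was replaced with a twofold dilution series of compound for 48 h, and viability was read by MTT absorbance. CC50 (50% cytotoxic concentration) is the mean of three independent assays, each in quadruplicate.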

[3] = Selectivity index, ratio of CC50 for human TZM-bl cells to EC50 for X4 tropic Human immunodeficiency virus 1 subtype D-UG070; assay type: toxicity, cell-based; details: read-out: Ratio CC50/EC50
How it was run: (§1)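 Selectivity index is CC50/EC50. […] EC50 came from the 2-day luciferase (RLU) readout in HIV-1-infected TZM-bl cells (mean of two assays).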

[4] = Selectivity index, ratio of CC50 for human TZM-bl cells to EC50 for R5 tropic Human immunodeficiency virus 1 subtype B-ADA5; assay type: toxicity, cell-based; details: read-out: Ratio CC50/EC50; how it was run: as §1
[5] = tested on: Human immunodeficiency virus 1; assay: Antiviral activity against X4 tropic Human immunodeficiency virus 1 subtype D-UG070 infected in human TZM-bl cells assessed as inhibition of virus-induced cytopathic effect after 2 days by luciferase assay; assay type: functional, organism-based; details: Human immunodeficiency virus 1, subtype D-UG070, TZM-bl, 48 h
How it was run: (§2)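 TZM-bl cells were seeded at 1 × 10^4 per well and incubated overnight at 37 °C in 5% CO2. Medium was then replaced with HIV-1 stock for 2 h at 37 °C, and compound concentrations giving >50% viability were added. After two days, luciferase activity was read as RLU. EC50 is the mean of two independent assays, each in duplicate. Nevirapine served as positive control.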

[6] = Selectivity index, ratio of CC50 for human TZM-bl cells to EC50 for X4 tropic Human immunodeficiency virus 1 subtype B-3B; assay type: cell-based; details: read-out: Ratio CC50/EC50; how it was run: as §1
[7] = tested on: Human immunodeficiency virus 1; assay: Antiviral activity against R5 tropic Human immunodeficiency virus 1 subtype C-VB59 infected in human TZM-bl cells assessed as inhibition of virus-induced cytopathic effect after 2 days by luciferase assay; assay type: functional, organism-based; details: Human immunodeficiency virus 1, subtype C-VB59, TZM-bl, 48 h; how it was run: as §2
[8] = Selectivity index, ratio of CC50 for human TZM-bl cells to EC50 for R5 tropic Human immunodeficiency virus 1 subtype C-VB59; assay type: toxicity, cell-based; details: read-out: Ratio CC50/EC50; how it was run: as §1
[9] = tested on: Human immunodeficiency virus 1; assay: Antiviral activity against X4 tropic Human immunodeficiency virus 1 subtype B-3B infected in human TZM-bl cells assessed as inhibition of virus-induced cytopathic effect after 2 days by luciferase assay; assay type: functional, organism-based; details: 48 h; how it was run: as §2
[10] = tested on: Human immunodeficiency virus 1; assay: Antiviral activity against R5 tropic Human immunodeficiency virus 1 subtype B-ADA5 infected in human TZM-bl cells assessed as inhibition of virus-induced cytopathic effect after 2 days by luciferase assay; assay type: functional, organism-based; details: Human immunodeficiency virus 1, subtype B-ADA5, TZM-bl, 48 h; how it was run: as §2

Row | Compound | inhibition [1] | CC50 at 48 h [2] | selectivity ratio [3] | selectivity ratio [4] | EC50 [5] | selectivity ratio [6] | EC50 [7] | selectivity ratio [8] | EC50 [9] | EC50 [10]
1 | Cc1cccc(N2C(=O)CSC2c2c(Br)cncc2Br)n1 (stereo not drawn) | 77.6% | 26.7 µg/mL (≈ 62.2 µM) | 4.8 | 6.5 | 5.55 µg/mL (≈ 12.9 µM) | 12 | 2.24 µg/mL (≈ 5.22 µM) | 11.9 | 2.22 µg/mL (≈ 5.17 µM) | 4.11 µg/mL (≈ 9.58 µM)
2 | Cc1cc(C)nc(N2C(=O)CSC2c2c(Cl)cncc2Cl)c1 (stereo not drawn) | 85.3% | 37.3 µg/mL (≈ 105 µM) | 24.1 | 120 | 1.55 µg/mL (≈ 4.38 µM) | 46.6 | 1.1 µg/mL (≈ 3.11 µM) | 33.9 | 0.8 µg/mL (≈ 2.26 µM) | 0.31 µg/mL (≈ 0.875 µM)
3 | Cc1nc(N2C(=O)CSC2c2c(Cl)cncc2Cl)ccc1Br (stereo not drawn) | 76.6% | 66.7 µg/mL (≈ 159 µM) | 7.89 | 30.7 | 8.45 µg/mL (≈ 20.2 µM) | 10.8 | 6.5 µg/mL (≈ 15.5 µM) | 10.3 | 6.18 µg/mL (≈ 14.7 µM) | 2.17 µg/mL (≈ 5.18 µM)
4 | CC(C)(C)c1cc(N2C(=O)CSC2c2c(F)cccc2F)no1 (stereo not drawn) | 71.5% | 45.9 µg/mL (≈ 136 µM) | – | 18 | – | 15.5 | – | – | 2.97 µg/mL (≈ 8.78 µM) | 2.58 µg/mL (≈ 7.62 µM)
5 | Cc1cc(N2C(=O)CSC2c2c(Br)cncc2Br)nc(C)c1Br (stereo not drawn) | 62% | – | – | – | – | – | – | – | – | –
6 | CSc1nc(Cl)cc(N2C(=O)CSC2c2c(F)cccc2Cl)n1 (stereo not drawn) | 76.5% | 27 µg/mL (≈ 69.2 µM) | 15 | 21.4 | 1.8 µg/mL (≈ 4.61 µM) | 29 | 0.65 µg/mL (≈ 1.67 µM) | 41.5 | 0.93 µg/mL (≈ 2.38 µM) | 1.26 µg/mL (≈ 3.23 µM)
7 | CC(C)(C)c1cc(N2C(=O)CSC2c2c(Cl)cccc2Cl)no1 (stereo not drawn) | 50.4% | 48.5 µg/mL (≈ 131 µM) | 27.5 | 20 | 1.76 µg/mL (≈ 4.74 µM) | 32.6 | 1.8 µg/mL (≈ 4.85 µM) | 26.9 | 1.49 µg/mL (≈ 4.01 µM) | 2.4 µg/mL (≈ 6.46 µM)
8 | Cc1cc(N2C(=O)CSC2c2c(Cl)cccc2Cl)nc(C)c1Br (stereo not drawn) | 60.7% | 2.5 µg/mL (≈ 5.78 µM) | 8.6 | 2.9 | 0.29 µg/mL (≈ 0.671 µM) | 2.4 | 0.35 µg/mL (≈ 0.81 µM) | 7.1 | 1.04 µg/mL (≈ 2.41 µM) | 0.85 µg/mL (≈ 1.97 µM)
9 | Cc1ccnc2c1NC(=O)c1cccnc1N2C1CC1 [NEVIRAPINE] | – | 76.1 µg/mL (≈ 286 µM) | 1520 | 1520 | 0.05 µg/mL (≈ 0.188 µM) | 1520 | 0.05 µg/mL (≈ 0.188 µM) | 1520 | 0.05 µg/mL (≈ 0.188 µM) | 0.05 µg/mL (≈ 0.188 µM)
10 | Cc1nc(N2C(=O)CSC2c2c(Br)cncc2Br)ccc1Br (stereo not drawn) | 75.9% | 26.9 µg/mL (≈ 52.9 µM) | – | 10.7 | – | 4.4 | – | – | 6.09 µg/mL (≈ 12 µM) | 2.52 µg/mL (≈ 4.96 µM)
11 | Cc1cc(N2C(=O)CSC2c2c(F)cccc2Cl)nc(C)c1Br (stereo not drawn) | 91.2% | 40.2 µg/mL (≈ 96.7 µM) | 402 | 335 | 0.1 µg/mL (≈ 0.241 µM) | 447 | 0.07 µg/mL (≈ 0.168 µM) | 574 | 0.09 µg/mL (≈ 0.216 µM) | 0.12 µg/mL (≈ 0.289 µM)
12 | Cc1cc(N2C(=O)CSC2c2c(F)cccc2Cl)no1 (stereo not drawn) | 95.5% | 38.5 µg/mL (≈ 123 µM) | 51.3 | 36.3 | 0.75 µg/mL (≈ 2.4 µM) | 57.4 | 0.68 µg/mL (≈ 2.17 µM) | 56.6 | 0.67 µg/mL (≈ 2.14 µM) | 1.06 µg/mL (≈ 3.39 µM)
13 | CC(C)(C)c1cc(N2C(=O)CSC2c2c(F)cccc2Cl)no1 (stereo not drawn) | 51.1% | 40.7 µg/mL (≈ 115 µM) | 24.4 | 13.2 | 1.6 µg/mL (≈ 4.51 µM) | 20.8 | 2.5 µg/mL (≈ 7.05 µM) | 16.2 | 1.95 µg/mL (≈ 5.5 µM) | 3.07 µg/mL (≈ 8.65 µM)
14 | Cc1cc(N2C(=O)CSC2c2c(Cl)cccc2Cl)no1 (stereo not drawn) | 75.4% | 40.5 µg/mL (≈ 123 µM) | 81 | 62.3 | 0.5 µg/mL (≈ 1.52 µM) | 116 | 0.35 µg/mL (≈ 1.06 µM) | 116 | 0.35 µg/mL (≈ 1.06 µM) | 0.65 µg/mL (≈ 1.97 µM)
15 | Cc1cc(N2C(=O)CSC2c2c(Cl)cncc2Cl)nc(C)c1Br (stereo not drawn) | 57.4% | 15.6 µg/mL (≈ 36 µM) | – | 3.2 | – | 10.4 | – | – | 1.5 µg/mL (≈ 3.46 µM) | 4.8 µg/mL (≈ 11.1 µM)
16 | Cc1cc(N2C(=O)CSC2c2c(F)cccc2F)no1 (stereo not drawn) | 98.1% | 62.7 µg/mL (≈ 212 µM) | 33 | 46.8 | 1.9 µg/mL (≈ 6.41 µM) | 62 | 1.45 µg/mL (≈ 4.89 µM) | 43.2 | 1.01 µg/mL (≈ 3.41 µM) | 1.34 µg/mL (≈ 4.52 µM)
17 | Cc1cccc(N2C(=O)CSC2c2c(Cl)cncc2Cl)n1 (stereo not drawn) | 84.1% | 45 µg/mL (≈ 132 µM) | 14.5 | 27.4 | 3.1 µg/mL (≈ 9.11 µM) | 69.8 | 1.95 µg/mL (≈ 5.73 µM) | 23.1 | 0.65 µg/mL (≈ 1.91 µM) | 1.64 µg/mL (≈ 4.82 µM)
18 | Cc1cc(C)nc(N2C(=O)CSC2c2c(Br)cncc2Br)c1 (stereo not drawn) | 62.8% | 49.8 µg/mL (≈ 112 µM) | 23.7 | 41.1 | 2.1 µg/mL (≈ 4.74 µM) | 35.3 | 1.59 µg/mL (≈ 3.59 µM) | 31.3 | 1.41 µg/mL (≈ 3.18 µM) | 1.21 µg/mL (≈ 2.73 µM)
